Assay outcomes: PubChem, several laboratories
PP1 counter – blocks human PP1-alpha phosphatase, a PP5 counter-screen | inhibition, % at 6.7 µM | AID 2235 | 0.9% of 320,000 active | purified PP1alpha, OMFP fluorescence;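 active = inhibition above the mean inhibition of all tested compounds plus 3 SD, computed separately for each screening campaign, cut at about 15% in these data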
Target sequence (P62136 whole entry, looked up): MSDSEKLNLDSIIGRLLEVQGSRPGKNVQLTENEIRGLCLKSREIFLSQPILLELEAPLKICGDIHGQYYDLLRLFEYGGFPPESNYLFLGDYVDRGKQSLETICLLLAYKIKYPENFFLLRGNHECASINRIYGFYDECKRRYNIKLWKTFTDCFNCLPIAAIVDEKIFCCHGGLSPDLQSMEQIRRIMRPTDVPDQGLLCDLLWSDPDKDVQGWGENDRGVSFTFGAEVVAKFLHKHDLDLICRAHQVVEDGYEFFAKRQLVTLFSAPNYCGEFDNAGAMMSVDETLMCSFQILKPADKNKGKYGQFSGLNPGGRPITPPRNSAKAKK
NS3 helicase inh – HCV NS3 helicase inhibition; NS3 helicase DNA unwinding, Cy5 molecular beacon fluorescence; inhibition, % at 10.9 µM; 0.56% of 290,000 active; AID 1800;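 active = inhibition above the mean of all tested compounds plus 3 SD, set per campaign, cut at about 35% in these data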;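 also: 0% = DMSO wells and 100% = thioflavine S control wells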
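System: Hepatitis C virus NS3 helicase domain fragment enzyme | Reagent: Annealed dual-labelled DNA beacon duplex, ATP-started | Compound dosing: 10.9 µM single point, 0.8% DMSO | Incubation: 1 h reaction at 25 °C, ATP-initiated | Technique: Cy5 fluorescence | Evaluation: Percent inhibition from t60/t0 fluorescence ratio | Benchmarks: Low DMSO, high thioflavine S at 110 µM | Replication: Singlicate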
DNA FID counter – counter-screen for HCV NS3 helicase inhibitors: DNA intercalator displacement; DNA fluorescent intercalator displacement, fluorescence; inhibition, % at 7.9 µM; 0.17% of 290,000 active; in the data active = inhibition above about 37%;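 also: 0% = vehicle and 100% = reference compound; higher means more ethidium bromide displaced from hairpin DNA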
HIF act – HIF pathway transcriptional activation; U2OS HRE-luciferase reporter, luminescence; normalized: DMSO 0%, desferrioxamine 100%; activation, % at 7.5 µM (by protocol); 0.32% of 300,000 active; AID 1910;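 active = mean activation of at least 10% of the iron chelator positive control signal, with at least half of replicates also reaching 10%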
PP5 primary – PP5 (human) phosphatase inhibition. P53041. purified PP5c, OMFP substrate fluorescence. inhibition, % at 6.7 µM. 0.18% of 320,000 active;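 active = inhibition above the campaign's mean inhibition across all tested compounds plus 3 SD, cut at about 9.5% in these data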;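 also: 0% = DMSO only and 100% = 100 µM cantharidin control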
PP1 inh confirm – confirmation of human PP1 phosphatase inhibitors; AID 2358; shares compounds with PP1 counter; purified PP1alpha, OMFP substrate fluorescence; inhibition, % at 6.7 µM; 52% of 1,900 active;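 active = mean PP1 inhibition above a set limit taken from the earlier primary screen, cut at about 15% in these data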
PP5 inh counter – inhibits human PP5 phosphatase in PP1 counter-screen. purified PP5c, OMFP fluorescence. inhibition, % at 6.7 µM. 4% of 1,900 active. shares compounds with PP1 counter;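 active = mean PP5 inhibition over triplicate wells above about 9.5% taken from the earlier PP1 screen, limit read from the data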
Starred values were filed as active, the others as inactive; . = not tested or not shown. The list is not random: actives were taken first. Their share in the collection is about 1.9%.

SMILES	PP1 counter	NS3 helicase inh	DNA FID counter	HIF act	PP5 primary	PP1 inh confirm	PP5 inh counter
Cc1cc(/C=N/NC(N)=S)c(C)n1-c1ccc(Br)cc1	25*	-6	-7	0	2	16*	-4
O=C(NCCC(=O)N1CCCC(C(F)(F)F)C1)c1ccccc1Cl (stereo not given)	-1	0	-4	0	2	.	.
CNC(=O)c1[nH]cnc1C(=O)N[C@@H](CCCCNC(=O)OC(C)(C)C)C(=O)OC(C)(C)C	8	5	-39	-1	1	.	.
CCOC(=O)C1CCN(C(=O)Nc2ccc3nc(-c4ccco4)c(-c4ccco4)nc3c2)CC1	31*	6	-24	0	5	10	6
COc1ccc(CC(=O)Nc2c3c(nn2-c2ccccc2C)CS(=O)C3)cc1 (stereo not given)	22*	-2	-6	0	0	1	-1
O=C(NCC1CCCO1)c1nc(Cn2ccc([N+](=O)[O-])n2)no1 (stereo not given)	21*	9	-9	0	5	-5	-5
CCCn1c(=O)c(C(=O)NNC(=O)c2cccc([N+](=O)[O-])c2)c(O)c2ccccc21	20*	12	-22	0	0	19*	-1
CNC(=O)/C(C#N)=C/c1ccc(-c2ccc(Cl)cc2)o1	20*	-11	1	2	4	16*	-3
O=C(COc1ccc([N+](=O)[O-])cc1)N(C1CCCCC1)C1CCS(=O)(=O)C1 (stereo not given)	-6	.	.	-24	0	.	.
O=C(NCc1ccc(Cl)cc1)c1cc(-c2cccs2)on1	21*	-1	-4	1	0	25*	-3
Cc1ccc(NC(=O)CN(C)C(=O)c2cc(-c3ccco3)nc3ccccc23)cc1	28*	.	.	0	1	0	-1
Cc1cc(/C=N/NC(N)=S)c(C)n1-c1ccc(Cl)cc1	0	-12	0	0	0	.	.
O=C(COC(=O)c1ccc(Br)cc1)NC(=O)NCc1ccccc1	3	.	.	.	1	.	.
COc1ccnc(Oc2ccc(F)cc2)c1C(=O)N/C=N/OCc1ccc(F)cc1	-1	-6	-11	0	1	.	.
CCc1cccc(C)c1NC(=O)CC1Oc2ccc(C)cc2NC1=O (stereo not given)	4	-69	-20	-5	-1	.	.
CN(CC(=O)Nc1ccc(F)cc1)C(=O)c1cc(-c2ccco2)nc2ccccc12	4	.	.	-1	0	.	.
CCOC(=O)c1ccc(Cl)c(NC(=O)c2ccc(-c3ccccc3)cc2)c1	-1	3	-2	2	1	.	.
CC(=O)c1ccc(-c2cc([C@H]3[C@H]4C=CC[C@@H](C)[C@@H]4C(=O)N3Cc3ccccc3)ccc2F)cc1	5	.	.	0	1	.	.
COc1ccc(-c2cn3nc(SCC(=O)NC4CCCCC4)ccc3n2)cc1	-3	-4	-40	5	2	.	.
O=C(Cn1nc(-c2ccccc2)c2ccccc2c1=O)Nc1ccc(F)cc1	-2	2	-8	0	-2	.	.
Cc1ccc(S(=O)(=O)N2CCC(=O)CC2)cc1	-6	8	-11	0	-8	.	.
Cc1ccc(-n2nc(-c3ccco3)cc2C(=O)O)cc1	20*	21	-27	0	-2	17*	-10
CC(C)(C)C1CCC2(CC1)Nc1cccc3cccc(c13)N2	31*	-8	-3	-1	-1	25*	4
CN([C@@H](Cc1ccc(OS(=O)(=O)c2cccc3cnccc23)cc1)C(=O)N1CCN(c2ccccc2)CC1)S(=O)(=O)c1cccc2cnccc12	29*	-31	-28	0	1	20*	2
Cc1cccc2c1-c1sc(C(=O)Nc3cccnc3)cc1CO2	4	-2	-16	5	3	.	.
SMILES	PP1 counter	NS3 helicase inh	DNA FID counter	HIF act	PP5 primary	PP1 inh confirm	PP5 inh counter
O=C(Nc1ccc2oc(-c3ccccc3Cl)nc2c1)c1ncn[nH]1	19*	9	-7	1	1	3	-6
CCOC(=O)c1c(-c2cccc(C)c2)csc1NC(=O)C1CC=CCC1C(=O)O (stereo not given)	3	14	-20	0	-8	.	.
N#Cc1c(-c2ccccc2)c(-c2ccccc2)nn(CC(=O)NNC(=O)Nc2ccc(Cl)c(Cl)c2)c1=O	23*	4	7	1	6	12	3
COC(=O)c1sc2nc(-c3ccco3)ccc2c1N	-5	34	-9	2	0	.	.
Clc1ccc(C2[C@H]3CN(Cc4cccnc4)[C@H](c4ccccc4)C34CC2(c2ccccc2)C4)cn1 (stereo not given in full)	21*	.	.	0	5	17*	1
COc1cccc(NC(=O)c2cc(-c3ccco3)nc3ccccc23)c1	18*	.	.	0	0	3	0
CCCCCCCCCCCCCCCC[N+](C)(C)CC	20*	.	.	1	3	-11	2
COc1ccc(S(=O)(=O)c2c(N)n(Cc3ccco3)c3nc4ccccc4nc23)cc1	19*	35	-12	0	-2	10	0
Fc1ccc(-[n+]2nc(Nc3ccccc3)sc2-c2c3ccccc3cc3ccccc23)cc1	22*	-118	28	0	2	5	1
Cc1noc(C)c1COC(=O)[C@@H](NC(=O)c1ccccc1)C(C)C	0	-1	0	0	-3	.	.
Cc1ccc(S(=O)(=O)N(C)CC(=O)Nc2nnc(CC(C)C)s2)cc1	1	-2	-43	0	1	.	.
Nc1ccnc(Oc2ccc(F)cc2)c1	-1	11	-7	0	0	.	.
CCOc1ccc(NC(=O)COC(=O)CCN2C(=O)C3CC=CCC3C2=O)cc1OCC (stereo not given)	2	.	.	.	1	.	.
Cc1cccc(/C=N/NC(=O)c2cc(-c3cccnc3)nc3ccccc23)c1	78*	8	-10	-1	2	-2	-1
Cc1ccc(C)c(-c2cc(C(=O)Nc3cccnc3)c3ccccc3n2)c1	2	-9	-38	0	5	.	.
Cc1cc(C(=O)Cn2nc(C(=O)O)c3ccccc3c2=O)c(C)n1CCc1ccc(F)cc1	24*	-7	-13	0	2	22*	-3
CCC(=O)NC(c1cccs1)c1cc(Cl)c2ccccc2c1O (stereo not given)	1	.	.	.	1	.	.
Cc1cc(N2C(=O)C(O)=C(C(=O)c3ccc(C)o3)C2c2ccc([N+](=O)[O-])cc2)no1 (stereo not given)	18*	22	-44	0	4	14	0
O=C(C[n+]1ccn(-c2ccccc2)c1)c1ccc([N+](=O)[O-])cc1	3	-7	8	-2	0	.	.
O=C1CCCC2=C1C(c1ccccc1O)C1=C(CCCC1=O)O2	2	6	-8	0	0	.	.
CCCOc1ccc(C2C(C(=O)c3cc4ccccc4o3)=C(O)C(=O)N2c2cc(C)on2)cc1OC (stereo not given)	33*	6	-46	0	5	37*	-1
